Laboratory results as given in ChEMBL document CHEMBL1129388, “Structure-activity modifications of the HIV-1 inhibitors (+)-calanolide A and (-)-calanolide B” (J Med Chem, 1996).

Key:
[1] = Ratio of inhibitory concentration to that of effective concentration for protection of CEM-SS cells from cytopathic effects of HIV-1 (RF strain); format: functional
How it was run: (§1)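 In vitro therapeutic index taken as IC50 divided by EC50.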

CEM-SS [2] = experiment: Using the XTT assay for cell viability, effective concentration to protect human lymphoblastoid CEM-SS cells from the cytopathic effects of HIV-1 (RF strain) was determined; format: functional, cell-based
How it was run: (§2)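 Values reported as averages of quadruplicate determinations.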

CEM-SS [3] = experiment: Using the XTT assay for cell viability, inhibitory concentration to protect human lymphoblastoid CEM-SS cells from the cytopathic effects of HIV-1 (RF strain) was determined; format: functional, cell-based; how it was run: as §2
CEM-SS [4] = experiment: Using the XTT assay for cell viability, effective concentration to protect human lymphoblastoid CEM-SS cells from the cytopathic effects of HIV-1 (RF strain) was determined; c - not measurable; format: functional, cell-based; how it was run: as §2
CEM-SS [5] = experiment: Using the XTT assay for cell viability, inhibitory concentration to protect human lymphoblastoid CEM-SS cells from the cytopathic effects of HIV-1 (RF strain) was determined; c - not measurable; format: functional, cell-based; how it was run: as §2
CEM-SS [6] = experiment: (§3) Using the XTT assay for cell viability, effective concentration to protect human lymphoblastoid CEM-SS cells from the cytopathic effects of HIV-1 (RF strain) was determined; d - Not independently evaluated; not stable under assay conditions; rapidl y converts to active compound 2 under assay conditions.; format: functional, cell-based
CEM-SS [7] = experiment: as §3, with “inhibitory” for “effective”, “rapid ly” for “rapidl y”; format: functional, cell-based
CEM-SS [8] = experiment: Using the XTT assay for cell viability, effective concentration to protect human lymphoblastoid CEM-SS cells from the cytopathic effects of HIV-1 (RF strain) was determined; c - not measurabel; format: functional, cell-based; how it was run: as §2
CEM-SS [9] = experiment: Using the XTT assay for cell viability, inhibitory concentration to protect human lymphoblastoid CEM-SS cells from the cytopathic effects of HIV-1 (RF strain) was determined; c - not measurabel; format: functional, cell-based; how it was run: as §2
CEM-SS [10] = experiment: Ratio of inhibitory concentration to that of effective concentration for protection of CEM-SS cells from cytopathic effects of HIV-1 (RF strain); not measurable; format: functional, cell-based; how it was run: as §1

Structure (SMILES)	TI [1]	EC50 (CEM-SS [2]) [µM]	IC50 (CEM-SS [3]) [µM]	also measured
CCCc1cc(=O)oc2c3c(c4c(c12)OC(C)(C)CC4)O[C@@H](C)[C@H](C)C3=O	21	0.37	7.9	
CCCc1cc(=O)oc2c3c(c4c(c12)OC(C)(C)C=C4)O[C@@H](C)[C@H](C)C3=O	24	0.4	8.5	
CCCc1cc(=O)oc2c3c(c4c(c12)OC(C)(C)CC4)O[C@@H](C)[C@H](C)[C@@H]3O [7,8-DIHYDROCALANOLIDE B]	41	0.2	8.2	
CCCc1cc(=O)oc2c3c(c4c(c12)OC(C)(C)C=C4)O[C@H](C)[C@@H](C)C3=O	62	0.15	9.3	
CCCc1cc(=O)oc2c3c(c4c(c12)OC(C)(C)CC4)O[C@H](C)C(C)=C3				EC50 (CEM-SS [4]): Not measurable; IC50 (CEM-SS [5]): Not measurable
CCCc1cc(=O)oc2c3c(c4c(c12)OC(C)(C)C=C4)O[C@@H](C)[C@H](C)[C@@H]3O [COSTATOLIDE]	31	0.2	5.9	
CCCc1cc(=O)oc2c3c(c4c(c12)OC(C)(C)C=C4)O[C@@H](C)[C@H](C)[C@@H]3F				EC50 (CEM-SS [6]): Not independently evaluated; IC50 (CEM-SS [7]): Not independently evaluated
CCCc1cc(=O)oc2c3c(c4c(c12)OC(C)(C)CC4)O[C@H](C)[C@@H](C)[C@@H]3O	23	0.2	5.2	
CCCc1cc(=O)oc2c3c(c4c(c12)OC(C)(C)C=C4)O[C@@H](C)[C@H](C)[C@H]3O [(-)-CALANOLIDE A]				EC50 (CEM-SS [8]): Not measurable; IC50 (CEM-SS [9]): Not measurable
CCCc1cc(=O)oc2c3c(c4c(c12)OC(C)(C)CC4)O[C@@H](C)[C@H](C)[C@@H]3N	10	0.6	5.8	
CCCc1cc(=O)oc2c3c(c4c(c12)OC(C)(C)C=C4)O[C@H](C)[C@@H](C)[C@@H]3O [CALANOLIDE A]	40	0.18	7.3	
CCCc1cc(=O)oc2c3c(c4c(c12)OC(C)(C)C=C4)O[C@@H](C)[C@H](C)[C@@H]3S		8.4	> 150	TI (CEM-SS [10]): Not measurable
CCCc1cc(=O)oc2c3c(c4c(c12)OC(C)(C)C=C4)O[C@@H](C)[C@H](C)[C@@H]3N=[N+]=[N-]	4	1.6	5.9	
